Measured values reported in ChEMBL document CHEMBL1132194, “Synthesis and dopamine receptor modulating activity of novel peptidomimetics of L-prolyl-L-leucyl-glycinamide featuring alpha,alpha-disubstituted amino acids” (1999).
Where a SMILES comes first, the peptide text is derived from it. [ ]: non-standard residue; d: D form. Ac6c = NC1(C(=O)O)CCCCC1; Ac5c = NC1(C(=O)O)CCCC1; Deg = CCC(N)(CC)C(=O)O; Ac3c = NC1(C(=O)O)CC1

Assays:
Type in all cases: functional
Rattus norvegicus [1] = assay: Effect (PLG inhibitor) on apomorphine-Induced rotational behavior in rats at a dose of 1.0 ug/Kg
Summary of the method: (§1)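 Rats carrying unilateral 6-hydroxydopamine lesions of the substantia nigra; test compound given ip, then apomorphine 0.25 mg/kg ip. Contralateral rotations counted over 10 min and expressed as percentage change from control rotational response; n = 5 per group; significance versus respective control group (p < 0.05, p < 0.01).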

Rattus norvegicus [2] = assay: Effect (PLG inhibitor) on apomorphine-Induced rotational behavior in rats at a dose of 0.10 ug/Kg; summary of the method: as §1
Rattus norvegicus [3] = assay: Effect (PLG inhibitor) on apomorphine-Induced rotational behavior in rats at a dose of 10.0 ug/Kg; summary of the method: as §1
Rattus norvegicus [4] = assay: Effect (PLG inhibitor) on apomorphine-Induced rotational behavior in rats at a dose of 0.01 ug/Kg; summary of the method: as §1

Compound: NC(=O)CN1CC[C@@H](NC(=O)[C@@H]2CCCN2)C1=O
- Change (Rattus norvegicus [1]): 75%
- Change (Rattus norvegicus [2]): 20%
- Change (Rattus norvegicus [3]): 191%

Compound: NC(=O)C1(N2CC[C@@H](NC(=O)[C@@H]3CCCN3)C2=O)CCCCC1
- Change (Rattus norvegicus [1]): 19%
- Change (Rattus norvegicus [4]): 7%
- Change (Rattus norvegicus [2]): 1%
- Change (Rattus norvegicus [3]): -2%

Compound: CCC(CC)(C(N)=O)N1CC[C@@H](NC(=O)[C@@H]2CCCN2)C1=O
- Change (Rattus norvegicus [1]): 17%
- Change (Rattus norvegicus [4]): 2%
- Change (Rattus norvegicus [2]): -3%
- Change (Rattus norvegicus [3]): 8%

Compound: NC(=O)C1(N2CC[C@@H](NC(=O)[C@@H]3CCCN3)C2=O)CCCC1
- Change (Rattus norvegicus [1]): 19%
- Change (Rattus norvegicus [4]): 4%
- Change (Rattus norvegicus [2]): -5%
- Change (Rattus norvegicus [3]): -4%

Compound: NC(=O)C1(N2CC[C@@H](NC(=O)[C@@H]3CCCN3)C2=O)CC1
- Change (Rattus norvegicus [1]): -8%
- Change (Rattus norvegicus [4]): -6%
- Change (Rattus norvegicus [2]): 10%
- Change (Rattus norvegicus [3]): 4%

Compound: CC(C)C[C@H](NC(=O)[C@@H]1CCCN1)C(=O)NC1(C(N)=O)CC1 (H-Pro-Leu-[Ac3c]-NH2)
- Change (Rattus norvegicus [1]): 8%
- Change (Rattus norvegicus [4]): 15%
- Change (Rattus norvegicus [2]): 18%
- Change (Rattus norvegicus [3]): -7%

Compound: CC(C)C[C@H](NC(=O)[C@@H]1CCCN1)C(=O)NC1(C(N)=O)CCCC1 (H-Pro-Leu-[Ac5c]-NH2)
- Change (Rattus norvegicus [1]): 5%
- Change (Rattus norvegicus [4]): -15%
- Change (Rattus norvegicus [2]): -1%
- Change (Rattus norvegicus [3]): -26%

Compound: CC(C)C[C@H](NC(=O)[C@@H]1CCCN1)C(=O)NC1(C(N)=O)CCCCC1 (H-Pro-Leu-[Ac6c]-NH2)
- Change (Rattus norvegicus [1]): -2%
- Change (Rattus norvegicus [4]): -2%
- Change (Rattus norvegicus [2]): 14%
- Change (Rattus norvegicus [3]): -25%

Compound: CCC(CC)(NC(=O)[C@H](CC(C)C)NC(=O)[C@@H]1CCCN1)C(N)=O (H-Pro-Leu-[Deg]-NH2)
- Change (Rattus norvegicus [1]): 56%
- Change (Rattus norvegicus [4]): 6%
- Change (Rattus norvegicus [2]): 31%
- Change (Rattus norvegicus [3]): 1%
